Test results published in ChEMBL document CHEMBL4513216, “Probing the Open Global Health Chemical Diversity Library for Multistage-Active Starting Points for Next-Generation Antimalarials” (ACS Infect Dis, 2020).

Assay: Toxicity liver stage against HepG2, at 10uM
Assay type: cell-based
Design: test concentration 10 uM, cell line HepG2-A16-CD81EGFP
Settings: human, HepG2-A16-CD81EGFP cells; read-out: INHIBITION
Summary of the method: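 Uninfected HepG2-A16-CD81EGFP cells, 3 × 10^3 per well, 1536-well, plated on prespotted compound at 10 μM final, parasite-free screening media added to match infected plates; puromycin 10 μM positive, DMSO 0.5% negative; run in parallel with 48 h PbLuc assay at 37 °C, 5% CO2; viability by CellTiter-Glo luminescence, normalized to controls.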

Row | SMILES | cytotoxicity at 10 µM
1 | O=C(COc1coc(CN2CCCCC2)cc1=O)Nc1cccc(Cl)c1 | -1.89%
2 | COc1ccc(CCC(=O)N2CCCCC2Cn2cccn2)cc1F (stereo not given) | -8.7%
3 | Cc1ccc(-c2ccnc(NC(c3ncccc3C)C3CC3)n2)c(C)n1 (stereo not given) | 0.656%
4 | Cc1cc(C[C@@H]2COC[C@@H]2NC(=O)CN2CCCC2)on1 | -30.2%
5 | Cc1noc(C)c1CN1CCO[C@H]2[C@H](Oc3ncccc3F)CC[C@@H]21 | 2.93%
6 | CN(C)CC1CN(CC(=O)N2CCc3ccccc32)CCO1 (stereo not given) | -1.61%
7 | CN1CCOC(CNC(=O)CCCOc2cccc(F)c2)C1 (stereo not given) | -5.1%
8 | CCc1ccc(CNC(=O)N2CCN(Cc3cc(C)on3)CC2)s1 | -7.03%
9 | CS(=O)(=O)N1CCC2(CC1)CN(CCn1cccn1)C(=O)CO2 | -2.79%
10 | Cc1cc(C2CCCN(C(=O)CN3CCN(C)CC3)C2)n[nH]1 (stereo not given) | -4.18%
11 | CCCS(=O)(=O)CC(=O)Nc1ccsc1 | -5.61%
12 | Cc1nnc(CN(Cc2cccc3c2OCO3)CC2CCCO2)n1C (stereo not given) | 3.93%
13 | O=C1OCCN1Cc1ncnn1Cc1c(F)cccc1Cl | -1.26%
14 | CN(C(=O)Cc1coc(-c2ccccc2)n1)C1(C#N)CCC1 | 6.41%
15 | Clc1ccc2nc(N3CCC(NCCCC4CCOC4)CC3)sc2c1 (stereo not given) | 4.1%
16 | O=C1CC(c2cccs2)Cc2nc(O)c(C(=O)N3CCCC3)cc21 (stereo not given) | -3.96%
17 | CNC(=O)C1(c2cnccn2)CCCN1C(=O)c1ccccc1OC (stereo not given) | 3.1%
18 | Cc1cnn(CCNC(C)C(=O)NCCc2cccs2)c1 (stereo not given) | -9.38%
19 | CCNC(=O)NC1CN(Cc2ccccc2N(C)C)C[C@@H]1OC (stereo not given in full) | -8.11%
20 | O=C(c1cccc2c1OCCO2)N1CCCC(n2ccnc2)C1 (stereo not given) | -6.92%
21 | CC(C)CC(=O)N1CCc2nc(N3CCOCC3)nc(NC(C)C)c2C1 | 2.86%
22 | CCN1C(=O)CC(c2cnn(C)c2)C12CCN(C(=O)c1ccoc1)CC2 (stereo not given) | 9.61%
23 | COc1cc2nc3n(c(=O)c2cc1OC)CCN(C(=O)C1CCC1)CC3 | -8.8%

Row | SMILES | cytotoxicity at 10 µM
24 | CN(C)C(=O)CN1CCC2(C1)CN(CC1CCOC1)C2 (stereo not given) | 8.43%
25 | Cc1cccc(S(=O)(=O)N2Cc3nccn3CC(CN(C)C)C2)c1 (stereo not given) | -105%
26 | COC1CCN(C(=O)Cn2ncc(N3CCCCC3)cc2=O)C1 (stereo not given) | -2.69%
27 | CC(C)(O)CN1CC(C)(C)CN(C(=O)CCc2ccccc2)CC1=O | 2.37%
28 | Cc1cc2n(n1)[C@@H](C(F)(F)F)C[C@@H](C1CCN(C(=O)C(C)C)CC1)N2 | -30%
29 | Cc1cc(O)ncc1NS(=O)(=O)c1cccc(F)c1F | 0.753%
30 | COc1ccccc1CNC(=O)CN(C)C(C)c1nccs1 (stereo not given) | 1.81%
31 | CC1(C)CNC(=O)c2nc(CCN3CCC(C(N)=O)CC3)[nH]c2C1 | -1.35%
32 | CC(=O)N1CC2(CCNCC2)c2cc(C)ccc21 | -73.2%
33 | CN(C)CCN(C)C(=O)c1cn(CC2CCCCC2)nn1 | -3.61%
34 | Cc1nnc2n1CCN(CCOc1ccc(C(C)(C)C)cc1)C2 | -17.1%
35 | CC(=O)N1CCC(c2ncc(C(=O)Nc3ccc(F)cc3)c(C)n2)CC1 | 7.29%
36 | O=C(NCC(O)c1cccc(F)c1)C1CCN(C(=O)C2CCC2)CC1 (stereo not given) | 4.43%
37 | CCOCCCNC(=O)c1cc(C)nc(N2CCCC2)n1 | 1.11%
38 | Cc1ccc2nc(CNc3ccccc3C(=O)NC3CC3)cn2c1 | 3.16%
39 | NCc1cccc(NC(=O)CCN2CCOCC2)c1 | -0.509%
40 | CS(=O)(=O)c1cn[nH]c1C1CCCCN1C(=O)Cc1cccnc1 (stereo not given) | -30.7%
41 | c1cncc(CNc2ccccc2-c2nn[nH]n2)c1 | 9.35%
42 | O=C(c1ncccn1)N1C[C@@H]2COC[C@]2(COCc2cccnc2)C1 | -1.9%
43 | COc1ccccc1Oc1ncccc1CNC(=O)[C@@H](N)[C@@H](C)O | -6.29%
44 | CCc1c(C)nn2c(O)cc(C3CCN(C(=O)c4ccn(C)n4)C3)nc12 (stereo not given) | 7.92%
45 | CC(=O)N(C)C1CCC2(CC1)CNC(=O)c1cc(C)ccc1O2 (stereo not given) | -35.4%
